Activity calls are given as the source filed them. The rule behind the calls is not given here.
Tests used:
Saccharomyces cerevisiae [1] = test: Antimicrobial activity against Saccharomyces cerevisiae YCG198 harboring Saccharomyces cerevisiae Y8205 MATalpha PDR1delta::NAT PDR3 delta::URA3 assessed as growth inhibition at 100 uM after 18 hrs; assay type: functional; conditions: YCG198, 18 h, read-out: GI
Procedure, shortened: (§1)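 Stationary-phase yeast grown in synthetic complete medium, diluted to 5 × 10^5 cells/mL, then exposed 18 h at 30 °C to seven-point half-log dilutions from DMSO stocks (final 100 to 0.01 μM; one extended series topped at 300 μM). DMSO (1% or 3%) served as control. Growth was read as OD590, and residual growth = OD/OD_DMSO × 100. Mean ± standard error of two independent experiments in triplicate; IC50 from curve fit.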

HL-60 = test: Cytotoxicity against human HL60 cells assessed as growth inhibition after 2 days by MTT assay; assay type: functional, cell-based; conditions: HL-60, 48 h
Saccharomyces cerevisiae [2] = test: Antimicrobial activity against wild type Saccharomyces cerevisiae YCG117 harboring Saccharomyces cerevisiae Y8205 MATalpha ura3delta0::NAT assessed as growth inhibition at 0.01 to 100 uM after 18 hrs; assay type: functional, organism-based; procedure, shortened: as §1
Saccharomyces cerevisiae [3] = test: Antimicrobial activity against Saccharomyces cerevisiae YCG198 harboring Saccharomyces cerevisiae Y8205 MATalpha PDR1delta::NAT PDR3 delta::URA3 assessed as growth inhibition after 18 hrs; assay type: functional, organism-based; conditions: YCG198, 18 h; procedure, shortened: as §1
Saccharomyces cerevisiae [4] = test: Antimicrobial activity against Saccharomyces cerevisiae YCG198 harboring Saccharomyces cerevisiae Y8205 MATalpha PDR1delta::NAT PDR3 delta::URA3 assessed as growth inhibition at 0.01 to 100 uM after 18 hrs; assay type: functional, organism-based; procedure, shortened: as §1

## COc1c(C)c(CCCCCCCCCCSC)oc(=O)c1OC [LEHUALIDE I]
Saccharomyces cerevisiae [1]
  inhibition of growth at 100 µM: 67%
HL-60
  IC50: 10.8 µM
Saccharomyces cerevisiae [2]
  growth inhibition (GI): inactive

## COc1c(O)c(C)c(C/C=C(\C)CCCCCCc2ccccc2)oc1=O [LEHUALIDE F]
Saccharomyces cerevisiae [1]
  inhibition of growth at 100 µM: 60%
Saccharomyces cerevisiae [3]
  IC50: 44 µM
HL-60
  IC50: 6.2 µM

## COc1c(C)c(CCCCCCCCCCSC(C)=O)oc(=O)c1OC [LEHUALIDE H]
Saccharomyces cerevisiae [4]
  growth inhibition (GI): inactive
HL-60
  IC50: 14.6 µM
Saccharomyces cerevisiae [2]
  growth inhibition (GI): inactive

## COc1c(O)c(C)c(C/C=C(\C)CCCCCCCCc2ccccc2)oc1=O [LEHUALIDE G]
Saccharomyces cerevisiae [1]
  inhibition of growth at 100 µM: 68%
HL-60
  IC50: 5.4 µM
Saccharomyces cerevisiae [2]
  growth inhibition (GI): inactive
